The results in this text go back to ChEMBL document CHEMBL4627411, “Novel Piperidinyl-Azetidines as Potent and Selective CCR4 Antagonists Elicit Antitumor Response as a Single Agent and in Combination with Checkpoint Inhibitors” (J Med Chem, 2020).

Data set [1] has as its target C-X-C chemokine receptor type 3 (Homo sapiens) (UniProt P49682). Description: Antagonist activity at human Gi/G0-coupled CXCR3 assessed as inhibition of CXCL11-induced beta arrestin2 recruitment at 500 nM preincubated for 30 mins followed by CXCL11 stimulation and measured after 90 to 180 mins by pathhunter assay.
The target of data set [2] is Chemerin-like receptor 1 (Homo sapiens) (UniProt Q99788). In words: Antagonist activity at human CMKLR1 expressed in CHOK1 cells assessed as inhibition of chemerin-induced beta arrestin2 recruitment at 500 nM preincubated for 30 mins followed by chemerin stimulation and measured after 90 to 180 mins by pathhunter assay. The format is cell-based. As to conditions: CHO-K1.
Chain of Chemerin-like receptor 1 (Homo sapiens) (Q99788 whole entry): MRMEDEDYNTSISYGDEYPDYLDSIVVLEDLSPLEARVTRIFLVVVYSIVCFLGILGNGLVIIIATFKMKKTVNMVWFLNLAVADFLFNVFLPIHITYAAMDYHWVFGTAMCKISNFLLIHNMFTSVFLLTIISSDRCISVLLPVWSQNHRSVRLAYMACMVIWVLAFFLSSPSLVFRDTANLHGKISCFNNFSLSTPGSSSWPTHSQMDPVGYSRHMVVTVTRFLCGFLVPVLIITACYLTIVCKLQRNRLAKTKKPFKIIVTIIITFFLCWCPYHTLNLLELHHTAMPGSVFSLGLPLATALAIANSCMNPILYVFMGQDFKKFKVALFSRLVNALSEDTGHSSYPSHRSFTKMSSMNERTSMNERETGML

Another data set relates to Panc02. Description: Antitumor activity against mouse Panc02 cells allografted in C57BL/6 mouse assessed as reduction in tumor growth at 50 mg/kg, po qd for 38 days. Format: functional, organism-based. The essentials: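 Pan02-OVA syngeneic tumor model. Compound given 50 mg/kg PO QD on a therapeutic schedule, alone or combined with anti-CTLA-4 antibody; tumor growth tracked. Groups compared by two-tailed t-test.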

Data set [3] addresses C-C chemokine receptor type 6 (Homo sapiens) (UniProt P51684). In words: Antagonist activity at human Gi/G0-coupled CCR6 receptor expressed in CHOK1 cells assessed as inhibition of CCL20-induced beta arrestin2 recruitment at 500 nM preincubated for 30 mins followed by CCL20 stimulation and measured after 90 to 180 mins by pathhunter assay. Format: cell-based. As to conditions: CHO-K1.

Data set [4] concerns the target C-X-C chemokine receptor type 2 (Homo sapiens) (UniProt P25025). In words: Antagonist activity at human Gi/G0-coupled CXCR2 assessed as inhibition of CXCL8-induced beta arrestin2 recruitment at 500 nM preincubated for 30 mins followed by CXCL8 stimulation and measured after 90 to 180 mins by pathhunter assay.
In data set [5] the target is C-C chemokine receptor type 7 (Homo sapiens) (UniProt P32248). Description: Antagonist activity at human Gi/G0-coupled CCR7 receptor assessed as inhibition of CCL19-induced beta arrestin2 recruitment at 500 nM preincubated for 30 mins followed by CCL19 stimulation and measured after 90 to 180 mins by pathhunter assay.
Chain of C-C chemokine receptor type 7 (Homo sapiens) (P32248 whole entry): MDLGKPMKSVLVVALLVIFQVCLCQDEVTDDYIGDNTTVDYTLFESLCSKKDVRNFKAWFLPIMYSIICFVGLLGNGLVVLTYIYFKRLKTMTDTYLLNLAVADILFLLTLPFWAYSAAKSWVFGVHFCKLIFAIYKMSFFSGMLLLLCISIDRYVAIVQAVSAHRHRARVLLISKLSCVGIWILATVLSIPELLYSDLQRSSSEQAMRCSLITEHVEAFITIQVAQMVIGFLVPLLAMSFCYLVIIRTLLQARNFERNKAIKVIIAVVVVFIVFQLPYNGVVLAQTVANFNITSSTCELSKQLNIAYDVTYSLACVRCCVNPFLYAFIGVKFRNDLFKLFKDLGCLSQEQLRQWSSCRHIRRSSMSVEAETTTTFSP
Data set [6] is described as follows: Metabolic stability in human hepatocytes assessed as parent compound remaining at 1 uM after 60 mins by LC-MS/MS analysis. Format: ADME, cell-based, Hepatocyte. As to conditions: read-out: Stability. The method in brief: (§1)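 Hepatocytes (human or rat). Compound incubated for 60 min; value is % parent remaining.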
The target in data set [7] is T1, C-C chemokine receptor type 4 (Homo sapiens, UniProt P51679).
T1 sequence (P51679 whole entry): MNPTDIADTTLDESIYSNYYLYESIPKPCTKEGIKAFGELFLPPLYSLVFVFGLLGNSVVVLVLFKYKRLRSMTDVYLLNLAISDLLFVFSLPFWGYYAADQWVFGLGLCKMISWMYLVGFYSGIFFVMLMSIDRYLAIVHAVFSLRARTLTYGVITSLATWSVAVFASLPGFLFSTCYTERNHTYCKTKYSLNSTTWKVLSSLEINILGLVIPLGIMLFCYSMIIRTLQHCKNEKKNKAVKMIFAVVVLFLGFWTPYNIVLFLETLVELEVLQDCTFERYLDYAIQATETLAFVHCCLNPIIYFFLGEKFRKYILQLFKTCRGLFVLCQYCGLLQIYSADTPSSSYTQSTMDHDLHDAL
Description: Antagonist activity at human CCR4 expressed in rat chem-5 cells assessed as inhibition of CCL22-induced calcium flux measured at 2.5 secs time interval for 45 secs by calcium 6 dye-based FLIPR assay. Format: functional, cell-based. The method in brief: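 Primary calcium flux assay for CCR4 antagonism, run in the absence of serum.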

Data set [8] in a line: Oral bioavailability in dog at 2 mg/kg. Format: ADME, organism-based, Canis lupus familiaris. As to conditions: in vivo.
The target of data set [9] is C-C chemokine receptor type 8 (Homo sapiens) (UniProt P51685). Description: Antagonist activity at human CCR8 receptor assessed as inhibition of CCL1-induced beta arrestin2 recruitment at 500 nM preincubated for 30 mins followed by CCL1 stimulation and measured after 90 to 180 mins by pathhunter assay.
Chain of C-C chemokine receptor type 8 (Homo sapiens) (P51685 whole entry): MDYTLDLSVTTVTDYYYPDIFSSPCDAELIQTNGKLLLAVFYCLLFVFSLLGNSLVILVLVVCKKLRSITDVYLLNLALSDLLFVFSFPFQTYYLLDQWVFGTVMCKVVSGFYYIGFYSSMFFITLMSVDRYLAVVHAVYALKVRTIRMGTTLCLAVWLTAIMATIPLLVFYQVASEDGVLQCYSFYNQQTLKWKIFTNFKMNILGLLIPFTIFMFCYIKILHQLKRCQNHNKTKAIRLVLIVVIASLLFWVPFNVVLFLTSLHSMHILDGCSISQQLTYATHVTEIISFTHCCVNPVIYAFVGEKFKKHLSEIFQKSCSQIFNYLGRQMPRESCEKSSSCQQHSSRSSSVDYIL
Data set [10] concerns the target C-X-C chemokine receptor type 1 (Homo sapiens) (UniProt P25024). Description: Antagonist activity at human Gi/G0-coupled CXCR1 expressed in CHOK1 cells assessed as inhibition of CXCL8-induced beta arrestin2 recruitment at 500 nM preincubated for 30 mins followed by CXCL8 stimulation and measured after 90 to 180 mins by pathhunter assay. The format is cell-based. As to conditions: CHO-K1.

A short description of data set [11]: Oral bioavailability in mouse at 2 mg/kg. As to conditions: in vivo. The format is ADME, organism-based.
Data set [12] concerns the target C-X-C chemokine receptor type 4 (Homo sapiens) (UniProt P61073). In words: Antagonist activity at human Gi/G0-coupled CXCR4 assessed as inhibition of CXCL12-induced beta arrestin2 recruitment at 500 nM preincubated for 30 mins followed by CXCL12 stimulation and measured after 90 to 180 mins by pathhunter assay.
The target in data set [13] is C-C chemokine receptor type 3 (Homo sapiens) (UniProt P51677). Description: Antagonist activity at human Gi/G0-coupled CCR3 receptor expressed in CHO-K1 cells assessed as inhibition of CCL13-induced beta arrestin2 recruitment at 500 nM preincubated for 30 mins followed by CCL13 stimulation and measured after 90 to 180 mins by pathhunter assay. Format: cell-based.
Chain of C-C chemokine receptor type 3 (Homo sapiens) (P51677 whole entry): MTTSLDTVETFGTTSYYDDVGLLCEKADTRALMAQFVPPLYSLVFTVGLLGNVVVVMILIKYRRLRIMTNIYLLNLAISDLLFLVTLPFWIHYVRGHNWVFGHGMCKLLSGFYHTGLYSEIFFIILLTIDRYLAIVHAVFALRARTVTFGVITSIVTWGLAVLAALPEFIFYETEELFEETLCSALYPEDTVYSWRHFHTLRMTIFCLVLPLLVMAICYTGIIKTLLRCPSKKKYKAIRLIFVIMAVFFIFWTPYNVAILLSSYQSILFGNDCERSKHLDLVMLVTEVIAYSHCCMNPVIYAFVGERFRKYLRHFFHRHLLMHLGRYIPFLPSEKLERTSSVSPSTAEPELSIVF
Data set [14] is described as follows: Metabolic stability in rat hepatocytes assessed as parent compound remaining at 1 uM after 60 mins by LC-MS/MS analysis. Format: ADME, cell-based, Hepatocyte. Particulars: read-out: Stability. The method in brief:
as §1

The next data set concerns the target Cytochrome P450 2D6 (Homo sapiens, UniProt P10635). In words: Inhibition of CYP2D6 in human liver microsomes using bufuralol hydrochloride salt as substrate incubated for 20 mins in presence of NADPH by LC-MS/MS analysis. The format is ADME.
The target in data set [15] is CX3C chemokine receptor 1 (Homo sapiens) (UniProt P49238). In words: Antagonist activity at human Gi/G0-coupled CX3CR1 expressed in CHOK1 cells assessed as inhibition of CX3CL1-induced beta arrestin2 recruitment at 500 nM preincubated for 30 mins followed by CX3CL1 stimulation and measured after 90 to 180 mins by pathhunter assay. Format: cell-based. As to conditions: CHO-K1.
Chain of CX3C chemokine receptor 1 (Homo sapiens) (P49238 whole entry): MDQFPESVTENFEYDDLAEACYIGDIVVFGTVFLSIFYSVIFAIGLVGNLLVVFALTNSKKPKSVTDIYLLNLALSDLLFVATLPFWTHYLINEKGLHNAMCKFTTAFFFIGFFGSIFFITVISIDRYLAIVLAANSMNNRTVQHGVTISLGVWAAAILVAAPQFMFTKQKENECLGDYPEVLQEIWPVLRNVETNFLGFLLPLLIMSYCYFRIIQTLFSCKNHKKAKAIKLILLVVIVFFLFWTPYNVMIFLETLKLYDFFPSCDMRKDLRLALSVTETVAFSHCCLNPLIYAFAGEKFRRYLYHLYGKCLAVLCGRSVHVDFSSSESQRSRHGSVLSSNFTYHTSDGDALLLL

Active and inactive are the calls of the source. The rule behind the calls is not given here. Bounds are passed on as bounds.

Chain of C-X-C chemokine receptor type 4 (Homo sapiens) (P61073 whole entry): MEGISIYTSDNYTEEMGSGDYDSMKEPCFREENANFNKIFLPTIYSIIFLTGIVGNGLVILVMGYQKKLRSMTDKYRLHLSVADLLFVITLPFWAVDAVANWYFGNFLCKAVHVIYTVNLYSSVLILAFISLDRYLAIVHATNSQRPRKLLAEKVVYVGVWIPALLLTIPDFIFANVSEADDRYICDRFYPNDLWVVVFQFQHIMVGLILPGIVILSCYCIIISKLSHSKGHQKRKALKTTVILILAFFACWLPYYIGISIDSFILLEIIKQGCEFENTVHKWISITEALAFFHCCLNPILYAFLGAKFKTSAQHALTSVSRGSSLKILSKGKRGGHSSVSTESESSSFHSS
Chain of C-X-C chemokine receptor type 3 (Homo sapiens) (P49682 whole entry): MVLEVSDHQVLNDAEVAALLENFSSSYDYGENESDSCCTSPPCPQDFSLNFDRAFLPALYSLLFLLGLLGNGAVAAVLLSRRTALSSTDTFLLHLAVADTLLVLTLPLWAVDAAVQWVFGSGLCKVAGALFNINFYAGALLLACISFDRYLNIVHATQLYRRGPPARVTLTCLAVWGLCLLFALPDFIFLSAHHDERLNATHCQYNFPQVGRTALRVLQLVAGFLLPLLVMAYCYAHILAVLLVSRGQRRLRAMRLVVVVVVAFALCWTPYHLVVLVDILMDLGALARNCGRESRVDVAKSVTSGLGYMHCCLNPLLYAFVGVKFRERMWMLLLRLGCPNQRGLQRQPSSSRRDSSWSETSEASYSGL
Chain of Cytochrome P450 2D6 (P10635 whole entry): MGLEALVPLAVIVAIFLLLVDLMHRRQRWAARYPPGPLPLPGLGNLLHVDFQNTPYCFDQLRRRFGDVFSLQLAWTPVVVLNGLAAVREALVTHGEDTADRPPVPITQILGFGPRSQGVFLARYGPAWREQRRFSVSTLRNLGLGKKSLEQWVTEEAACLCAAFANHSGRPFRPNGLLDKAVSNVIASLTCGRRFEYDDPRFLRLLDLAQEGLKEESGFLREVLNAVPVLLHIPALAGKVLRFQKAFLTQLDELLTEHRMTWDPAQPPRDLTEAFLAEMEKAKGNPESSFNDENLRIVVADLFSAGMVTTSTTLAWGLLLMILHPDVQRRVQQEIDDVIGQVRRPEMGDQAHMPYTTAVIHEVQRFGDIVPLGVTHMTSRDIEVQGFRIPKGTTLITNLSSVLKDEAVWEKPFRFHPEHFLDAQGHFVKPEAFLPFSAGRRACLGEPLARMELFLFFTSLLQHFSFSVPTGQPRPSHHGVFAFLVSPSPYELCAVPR
Chain of C-C chemokine receptor type 6 (Homo sapiens) (P51684 whole entry): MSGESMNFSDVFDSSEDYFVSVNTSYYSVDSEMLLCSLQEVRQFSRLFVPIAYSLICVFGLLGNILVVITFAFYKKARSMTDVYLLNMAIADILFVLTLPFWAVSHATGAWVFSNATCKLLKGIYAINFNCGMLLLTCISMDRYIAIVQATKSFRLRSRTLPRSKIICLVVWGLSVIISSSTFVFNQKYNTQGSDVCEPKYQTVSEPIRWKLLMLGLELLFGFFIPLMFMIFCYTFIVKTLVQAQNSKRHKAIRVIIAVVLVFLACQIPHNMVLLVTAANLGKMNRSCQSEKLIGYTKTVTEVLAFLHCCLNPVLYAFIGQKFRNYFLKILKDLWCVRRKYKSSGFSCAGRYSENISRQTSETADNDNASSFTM
Chain of C-X-C chemokine receptor type 2 (Homo sapiens) (P25025 whole entry): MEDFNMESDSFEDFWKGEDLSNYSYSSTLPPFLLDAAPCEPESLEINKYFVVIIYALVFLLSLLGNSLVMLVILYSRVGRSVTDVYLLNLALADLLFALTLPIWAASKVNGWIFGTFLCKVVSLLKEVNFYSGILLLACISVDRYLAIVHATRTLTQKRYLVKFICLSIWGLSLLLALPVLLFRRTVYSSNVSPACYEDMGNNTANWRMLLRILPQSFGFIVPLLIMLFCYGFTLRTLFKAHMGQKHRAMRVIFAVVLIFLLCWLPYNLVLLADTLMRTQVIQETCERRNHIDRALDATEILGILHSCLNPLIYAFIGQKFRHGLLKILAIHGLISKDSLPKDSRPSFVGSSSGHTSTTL
Chain of C-X-C chemokine receptor type 1 (Homo sapiens) (P25024 whole entry): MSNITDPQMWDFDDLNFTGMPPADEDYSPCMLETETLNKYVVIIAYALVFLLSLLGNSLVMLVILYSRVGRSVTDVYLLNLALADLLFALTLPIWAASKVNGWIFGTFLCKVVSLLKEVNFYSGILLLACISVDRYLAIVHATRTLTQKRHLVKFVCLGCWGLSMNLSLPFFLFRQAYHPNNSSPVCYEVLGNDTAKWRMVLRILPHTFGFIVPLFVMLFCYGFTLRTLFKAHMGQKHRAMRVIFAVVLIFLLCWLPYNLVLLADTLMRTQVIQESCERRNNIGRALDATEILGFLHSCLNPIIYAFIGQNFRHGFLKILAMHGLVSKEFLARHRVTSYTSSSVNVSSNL

On to `C[C@H](c1ccc(Cl)cc1Cl)n1nc(C#N)c2ncc(N3CC([C@H]4CCCN(CCO)C4)C3)nc21`, for which the result in data set [1], in data set [2], in [3], in [4], in [5] and in data set [9] was inactive. In addition, the result in data set [10], in data set [12], in data set [13] and in data set [15] was inactive. Moreover, the outcome in the data set with Panc02 was Active. The figures for the remaining at 1 h, 1 µM in data set [6] and in data set [14] were 91% and 73%, respectively. Also, the figures for the IC50 (in data set [7]; at Cytochrome P450 2D6) were 22 nM and above 40 µM, respectively. For the same molecule, the results for the bioavailability in data set [8] and in data set [11] were 44% and 29%, respectively.
